“Also recorded” adds a separate entry of the source.
Assays:
CXCL12 [1] = molecular target: T1, CXCL12 (Homo sapiens, UniProt P48061); assay: 2D NMR chemical shift perturbation titration of 15N-CXCL12; assay type: binding; conditions: for precipitation/aggregation of CXCL12 on addition of compound: NMR titration samples
[2] = Qualitative solubility of compounds in NMR titration samples; assay type: physicochemical; conditions: samples prepared for NMR titration
Outline: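 Test compound titrated into CXCL12 at increasing concentrations up to 1600 μM, with HSQC spectra recorded at each step. Solubility was scored against a cut-off of ≥1600 μM in these titration samples. Soluble compounds counted as binders if they also shifted at least two of residues I28, V39 and A40 by ≥0.5 ppm.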

CXCL12 [3] = molecular target: T1, CXCL12; assay: Calculation of ligand efficiency; conditions: Table 6; LLE = pKd – cLogP

Row | SMILES | precipitation/aggregation of CXCL12 on addition of compound (CXCL12 [1]) | solubility, qualitative [2] | also measured
1 | O=C(O)c1ccc(Nc2nc(Nc3ccc(C(=O)O)cc3)nc(-c3ccccc3)n2)cc1 [Compound 9m] | caused aggregation and precipitation of the protein |  | 
2 | O=C(O)CSc1nc(SCC(=O)O)nc(-c2ccc(-c3ccccc3)cc2)n1 [Compound 13e] |  | insoluble; also recorded: low solubility | 
3 | O=C(O)CSc1nc(SCC(=O)O)nc(-c2ccc(N3CCOCC3)cc2)n1 [Compound 13i] |  | qualitatively greater solubility | 
4 | O=C(O)CSc1nc(SCC(=O)O)nc(-c2cnc3ccccc3c2)n1 [Compound 13l] | precipitated the protein from solution; also recorded: caused CXCL12 to precipitate |  | 
5 | O=C(O)CSc1nc(SCC(=O)O)nc(-c2ccc(Oc3ccccc3)cc2)n1 [Compound 13m] | precipitated the protein from solution; also recorded: caused CXCL12 to precipitate |  | 
6 | O=C(O)CSc1nc(SCC(=O)O)nc(-c2ccoc2)n1 [Compound 13n] | precipitated the protein from solution; also recorded: caused CXCL12 to precipitate |  | 
7 | O=C(O)CSc1nc(SCC(=O)O)nc(C2C3CC4CC(C3)CC2C4)n1 (centres unmarked) [Compound 17, 2,2'-((6-((1r,3r)-Adamantan-2-yl)-1,3,5-triazine-2,4-diyl)bis(sulfanediyl))diacetic acid] |  |  | Kd (CXCL12 [1]): > 1600 µM
8 | O=C(O)CSc1nc(SCC(=O)O)nc(C2=CCCCC2)n1 [Compound 20, 2,2'-((6-(Cyclohex-1-en-1-yl)-1,3,5-triazine-2,4-diyl)bis(sulfanediyl))diacetic acid] | caused the protein to precipitate; also recorded: b 20 caused CXCL12 to precipitate |  | 
9 | O=C(O)CSc1nc(SCC(=O)O)nc(Sc2ccccc2)n1 [Compound 24a, 2,2'-((6-(Phenylthio)-1,3,5-triazine-2,4-diyl)bis(sulfanediyl))diacetic acid] |  | not as soluble as some of our other analogues | 
10 | O=C(O)CSc1nc(SCC(=O)O)nc(N2CCOCC2)n1 [Compound 24j] |  | notably more soluble than its analogues | LLE (lipophilic ligand efficiency) (CXCL12 [3]): 2.07

From article PMC8592115 (ACS Medicinal Chemistry Letters, 2021)
